Data published in ChEMBL document CHEMBL3994667, “Small Molecule Lysyl Oxidase-like 2 (LOXL2) Inhibitors: The Identification of an Inhibitor Selective for LOXL2 over LOX” (ACS Med Chem Lett, 2017).

Legend:
Lysyl oxidase homolog 2 [1] = target: T1, Lysyl oxidase homolog 2 (Homo sapiens, UniProt Q9Y4K0); test: Inhibition of full length recombinant human LOXL2 expressed in CHO cells assessed as reduction in H2O2 production using DAP as substrate preincubated for 2 hrs followed by substrate addition measured every 2 minutes for 50 minutes by Amplex red dye based fluorescence assay
T1 sequence (Q9Y4K0 whole entry): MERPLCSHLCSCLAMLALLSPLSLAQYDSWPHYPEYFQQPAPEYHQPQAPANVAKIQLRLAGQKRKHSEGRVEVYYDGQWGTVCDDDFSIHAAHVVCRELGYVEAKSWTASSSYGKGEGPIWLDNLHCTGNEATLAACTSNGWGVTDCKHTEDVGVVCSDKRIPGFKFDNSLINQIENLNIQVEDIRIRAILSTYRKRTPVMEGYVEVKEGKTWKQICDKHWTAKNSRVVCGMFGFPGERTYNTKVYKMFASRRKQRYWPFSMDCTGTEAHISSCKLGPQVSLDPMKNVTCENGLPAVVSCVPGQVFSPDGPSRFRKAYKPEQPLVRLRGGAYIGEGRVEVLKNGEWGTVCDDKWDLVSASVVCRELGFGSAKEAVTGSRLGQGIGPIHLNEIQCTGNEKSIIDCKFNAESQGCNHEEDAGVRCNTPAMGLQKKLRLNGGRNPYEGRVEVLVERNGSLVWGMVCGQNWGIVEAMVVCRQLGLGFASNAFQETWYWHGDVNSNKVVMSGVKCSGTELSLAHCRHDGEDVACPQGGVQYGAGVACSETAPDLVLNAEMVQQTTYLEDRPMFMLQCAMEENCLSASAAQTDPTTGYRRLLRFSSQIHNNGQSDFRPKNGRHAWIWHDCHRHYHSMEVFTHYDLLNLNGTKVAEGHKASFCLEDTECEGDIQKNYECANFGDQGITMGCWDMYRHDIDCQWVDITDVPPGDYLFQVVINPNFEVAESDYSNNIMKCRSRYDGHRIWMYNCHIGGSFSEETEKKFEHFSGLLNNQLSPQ

Lysyl oxidase homolog 2 [2] = target: T1, Lysyl oxidase homolog 2; test: Inhibition of full length recombinant human LOXL2 expressed in CHO cells assessed as reduction in H2O2 production using DAP as substrate preincubated for 2 hrs followed by substrate addition measured every 2 minutes for 50 minutes in presence of BSA by Amplex red dye based fluorescence assay
Outline: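 Serum-free concentrated conditioned medium from CHO cells stably expressing human LOXL2, supplemented with BSA. Compounds preincubated for 2 h (the screening preincubation time). Substrate was 1,5-diaminopentane, and the H2O2 formed was detected with Amplex Red. IC50 given as geometric mean x/÷ geometric SD over N determinations.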

Protein-lysine 6-oxidase = target: T2, Protein-lysine 6-oxidase (Homo sapiens, UniProt P28300); test: Inhibition of full length recombinant human LOX expressed in HEK cells assessed as reduction in H2O2 production using DAP as substrate preincubated for 2 hrs followed by substrate addition measured every 2 minutes for 50 minutes in presence of BSA by Amplex red dye based fluorescence assay
T2 sequence (P28300 whole entry): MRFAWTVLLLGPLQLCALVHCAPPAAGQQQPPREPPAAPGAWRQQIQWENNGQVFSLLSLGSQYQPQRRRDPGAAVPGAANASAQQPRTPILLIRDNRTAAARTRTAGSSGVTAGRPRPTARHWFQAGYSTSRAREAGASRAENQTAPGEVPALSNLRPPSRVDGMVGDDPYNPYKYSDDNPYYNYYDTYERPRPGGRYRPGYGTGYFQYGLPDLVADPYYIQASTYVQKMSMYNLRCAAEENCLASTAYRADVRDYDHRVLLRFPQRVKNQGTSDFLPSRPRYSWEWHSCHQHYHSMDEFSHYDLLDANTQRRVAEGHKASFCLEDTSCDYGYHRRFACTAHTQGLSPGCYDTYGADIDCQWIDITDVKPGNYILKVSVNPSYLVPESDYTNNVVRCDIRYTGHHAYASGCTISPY
Outline: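 Enzyme source: serum-free conditioned media from HEK cells stably expressing human LOX, with BSA added to give measurable activity. Activity is measured as H2O2 from oxidative deamination of 1,5-diaminopentane (DAP), read by Amplex Red. IC50 is given as geometric mean x/÷ geometric standard deviation, with N-values reported.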

Lysyl oxidase homolog 2 [3] = target: T3, Lysyl oxidase homolog 2 (Rattus norvegicus, UniProt B5DF27); test: Inhibition of full length recombinant rat LOXL2 expressed in CHO cells assessed as reduction in H2O2 production using DAP as substrate preincubated for 2 hrs followed by substrate addition measured every 2 minutes for 50 minutes in presence of BSA by Amplex red dye based fluorescence assay
T3 sequence (B5DF27 whole entry): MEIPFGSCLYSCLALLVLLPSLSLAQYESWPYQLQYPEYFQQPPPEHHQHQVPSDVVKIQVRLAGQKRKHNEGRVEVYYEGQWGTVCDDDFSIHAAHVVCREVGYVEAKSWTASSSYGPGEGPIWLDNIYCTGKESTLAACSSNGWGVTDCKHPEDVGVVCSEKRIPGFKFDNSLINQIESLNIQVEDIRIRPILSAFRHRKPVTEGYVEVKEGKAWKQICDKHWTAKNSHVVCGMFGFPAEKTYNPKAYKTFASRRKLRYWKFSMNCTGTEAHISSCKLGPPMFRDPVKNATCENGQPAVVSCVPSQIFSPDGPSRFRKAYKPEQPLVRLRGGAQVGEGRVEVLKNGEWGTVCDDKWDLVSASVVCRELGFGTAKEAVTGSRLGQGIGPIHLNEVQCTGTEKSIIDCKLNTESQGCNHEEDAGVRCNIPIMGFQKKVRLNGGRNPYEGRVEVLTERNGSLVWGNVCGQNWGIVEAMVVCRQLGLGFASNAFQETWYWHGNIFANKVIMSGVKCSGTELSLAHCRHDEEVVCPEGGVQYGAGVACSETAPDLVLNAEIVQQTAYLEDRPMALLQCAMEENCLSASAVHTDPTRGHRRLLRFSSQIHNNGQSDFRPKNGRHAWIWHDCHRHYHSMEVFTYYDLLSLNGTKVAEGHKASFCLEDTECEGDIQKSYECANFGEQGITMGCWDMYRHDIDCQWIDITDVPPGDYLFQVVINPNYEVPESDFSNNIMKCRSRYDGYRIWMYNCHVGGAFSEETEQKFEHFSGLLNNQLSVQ
Outline: (§1)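 Rodent LOXL2 is tested under the same conditions as the BSA-supplemented assay: conditioned media plus BSA, with DAP as substrate and Amplex Red detection of H2O2. Species are mouse and rat. IC50 is the geometric mean x/÷ geometric standard deviation from 3 determinations.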

Lysyl oxidase homolog 2 [4] = target: T4, Lysyl oxidase homolog 2 (Mus musculus, UniProt P58022); test: Inhibition of full length recombinant mouse LOXL2 expressed in CHO cells assessed as reduction in H2O2 production using DAP as substrate preincubated for 2 hrs followed by substrate addition measured every 2 minutes for 50 minutes in presence of BSA by Amplex red dye based fluorescence assay; assay type: cell-based; outline: as §1
T4 sequence (P58022 whole entry): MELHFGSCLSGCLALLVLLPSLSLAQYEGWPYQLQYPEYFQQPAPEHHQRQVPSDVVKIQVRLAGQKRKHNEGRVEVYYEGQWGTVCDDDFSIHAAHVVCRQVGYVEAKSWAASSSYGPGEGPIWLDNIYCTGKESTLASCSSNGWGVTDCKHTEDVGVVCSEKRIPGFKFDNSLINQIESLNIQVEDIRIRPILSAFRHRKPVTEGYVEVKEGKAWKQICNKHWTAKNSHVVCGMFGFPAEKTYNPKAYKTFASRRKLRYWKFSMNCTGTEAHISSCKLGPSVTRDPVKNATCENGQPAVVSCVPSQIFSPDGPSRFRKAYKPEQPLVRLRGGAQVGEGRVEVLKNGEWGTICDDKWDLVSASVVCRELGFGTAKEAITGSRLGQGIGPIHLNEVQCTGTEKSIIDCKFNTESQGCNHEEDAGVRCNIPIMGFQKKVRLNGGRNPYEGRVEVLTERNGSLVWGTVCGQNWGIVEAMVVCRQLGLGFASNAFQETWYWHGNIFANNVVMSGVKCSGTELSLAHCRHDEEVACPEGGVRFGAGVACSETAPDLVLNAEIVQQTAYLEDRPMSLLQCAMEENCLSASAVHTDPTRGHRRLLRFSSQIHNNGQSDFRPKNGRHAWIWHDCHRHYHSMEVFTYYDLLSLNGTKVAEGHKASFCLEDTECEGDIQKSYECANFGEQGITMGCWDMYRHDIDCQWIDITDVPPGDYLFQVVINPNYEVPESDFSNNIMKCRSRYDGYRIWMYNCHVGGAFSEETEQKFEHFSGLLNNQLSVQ

Lysyl oxidase homolog 2 [5] = target: T1, Lysyl oxidase homolog 2; test: Inhibition of full length recombinant human LOXL2 expressed in CHO cells assessed as reduction in H2O2 production using DAP as substrate preincubated for 15 mins followed by substrate addition measured every 2 minutes for 50 minutes by Amplex red dye based fluorescence assay
Outline: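 Enzyme source: serum-free concentrated conditioned medium from CHO cells stably expressing human LOXL2. Inhibitor preincubated with enzyme for 15 min, then 1,5-diaminopentane (DAP) added. H2O2 from oxidative deamination read by Amplex Red. IC50 reported as geometric mean x/÷ geometric SD, with N given.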

| Structure (SMILES) | IC50 (Lysyl oxidase homolog 2 [1]) [nM] | other results |
| --- | --- | --- |
| N#CCCN | 66 | IC50 (Lysyl oxidase homolog 2 [2]): 83 nM; IC50 (Protein-lysine 6-oxidase): 550 nM; IC50 (Lysyl oxidase homolog 2 [3]): 127 nM; IC50 (Lysyl oxidase homolog 2 [4]): 128 nM; IC50 (Lysyl oxidase homolog 2 [5]): 243 nM |
| NCc1ccncc1 | 1220 | – |
| NCc1ccc(N)cc1 | 47000 | – |
| COC(=O)c1cccc(CN)c1 | 3540 | – |
| CNCc1ccc(C#N)cc1 | > 100000 | – |
| NCc1ccnc(F)c1 | 385 | – |
| NCc1ccc(-c2nccs2)cc1 | 902 | – |
| N#Cc1ccc(CN)cc1 | 670 | – |
| NCc1ccccc1 [BENZYLAMINE] | 64700 | – |
| NCCc1ccncc1 | 8210 | – |
| NCCc1ccccc1 [PHENETHYLAMINE] | 60100 | – |
| COC(=O)c1ccc(CN)cc1 | 3620 | – |
| NCc1cc(-c2cccnc2)ncc1C(F)(F)F | > 31000 | – |
| N=C(N)c1ccc(CN)cc1 | 1110 | – |
| NCc1ccnc2ccccc12 | 6040 | – |
| N[C@@H]1C[C@H]1c1ccccc1.N[C@H]1C[C@@H]1c1ccccc1 [TRANYLCYPROMINE] | > 100000 | – |
| NCc1ccnc(-n2ccnc2)c1 | 203 | – |
| NCc1ccc([N+](=O)[O-])cc1 | 719 | – |
| NCc1ccc(F)cc1 | 26000 | – |
| N=C(N)c1cccc(CN)c1 | 4970 | – |
| NCc1ccncc1F | 431 | – |
| NCc1ccnc(-c2cccnc2)c1 | 321 | – |
